Source: PubChem
APJ antagonist: blocks the human apelin receptor APJ. P35414. CHO-K1 APJ beta-arrestin complementation, luminescence. inhibition, % at 20 µM. 330,000 tested, 0.32% active. AID 2521;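 active = inhibition above about 40% at 20 µM, limit read from the data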;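 also: cells challenged with 10 nM apelin-13 agonist together with compound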
EBI2 block: blocks human EBI2 receptor beta-arrestin signaling; EBI2 beta-arrestin recruitment, luminescence, 7a,25-OHC stimulated; P32249; AID 651636; inhibition, % at 5 µM; 360,000 tested, 0.81% active; in the data active = inhibition above about 38%;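 also: enzyme fragment complementation signal reports receptor beta-arrestin coupling in cells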
hiPSC survival: increases survival of single human iPS cells. 360,000 tested, 0.044% active. hiPSC single-cell survival, ATPlite luminescence; 100% = ROCK inhibitor wells, 0% = DMSO. survival enhancement, % at 20 µM; in the data active = survival enhancement above about 18%;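 also: cells exposed to compounds for 16 hours before the ATP read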
CXCR6 block: inhibitors of human CXCR6 receptor; O00574; CHO-K1 PathHunter CXCR6 beta-arrestin, luminescence; inhibition, % at 20 µM; 360,000 tested, 0.36% active; AID 602244; in the data active = inhibition above about 34%, passing the limit was not always enough;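 also: antagonist mode with CXCL16 agonist at 10 nM final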
Target sequence (O00574 whole entry, looked up): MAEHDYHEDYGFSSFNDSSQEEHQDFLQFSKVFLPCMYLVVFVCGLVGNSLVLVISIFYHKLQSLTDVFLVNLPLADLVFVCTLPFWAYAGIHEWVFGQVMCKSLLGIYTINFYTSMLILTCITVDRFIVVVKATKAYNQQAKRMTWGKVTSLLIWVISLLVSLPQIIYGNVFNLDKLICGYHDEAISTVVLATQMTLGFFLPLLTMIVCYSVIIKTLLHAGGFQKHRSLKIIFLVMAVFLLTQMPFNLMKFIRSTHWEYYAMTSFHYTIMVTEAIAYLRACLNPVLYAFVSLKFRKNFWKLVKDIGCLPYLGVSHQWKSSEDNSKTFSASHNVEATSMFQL
APJ ag: activates the human apelin receptor APJ; P35414; activation, % at 20 µM; CHO-K1 APJ PathHunter beta-arrestin, luminescence; 0% DMSO wells, 100% apelin; 330,000 tested, 0.11% active;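 active = activation more than six SD over the plate average, tested at 20 µM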
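Assay system: engineered CHO-K1 APJ arrestin reporter cells; Amount: 1000 CHO-K1 reporter cells seeded per well; Dosing: one dose, 20 µM compound, 1% DMSO; Times: compound stimulation 90 min at 25 °C, detection 60 min; Measured by: luminescent beta-gal fragment complementation, chemiluminescent substrate; Read-out: APJ–arrestin association signal; Controls: DMSO vs Apelin-13 10 nM.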
CCR6 antagonist: CCR6 (human) receptor antagonism | 340,000 tested, 0.49% active | CHO-K1 CCR6 PathHunter beta-arrestin, luminescence, CCL20-stimulated | AID 493098 | P51684 | inhibition, % at 20 µM;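 active = compounds whose inhibition of the agonist-driven luminescence signal at 20 µM reaches about 50%, limit read from the data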;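 also: cells stimulated with CCL20 at 14 nM final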
Target sequence (P51684 whole entry, looked up): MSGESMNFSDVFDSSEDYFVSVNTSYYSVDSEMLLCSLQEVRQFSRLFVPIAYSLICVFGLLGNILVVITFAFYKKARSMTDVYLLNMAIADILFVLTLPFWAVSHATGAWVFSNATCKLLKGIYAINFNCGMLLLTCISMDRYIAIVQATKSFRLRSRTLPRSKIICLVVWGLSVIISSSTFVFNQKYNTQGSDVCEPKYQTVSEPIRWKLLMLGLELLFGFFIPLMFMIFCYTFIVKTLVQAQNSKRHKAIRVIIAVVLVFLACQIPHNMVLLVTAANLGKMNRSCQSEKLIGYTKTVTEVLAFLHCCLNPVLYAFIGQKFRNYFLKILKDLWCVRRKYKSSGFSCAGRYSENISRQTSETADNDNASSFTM
EBI2 antag conf: confirmation of human EBI2 receptor antagonists; shares compounds with EBI2 block; EBI2 beta-arrestin luminescence, 7a,25-OHC antagonism; inhibition, % at 5 µM; 2,400 tested, 29% active;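 active = inhibition of at least 50%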
EBI2 agonist: activates EBI2, counter-screen for EBI2 antagonists. shares compounds with EBI2 block. EBI2-expressing cells, agonist mode, luminescence, 60 min; 0% vehicle, 100% 7α,25-dihydroxycholesterol control. activation, % at 5 µM. 2,400 tested, under 10 active;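 active = activation of at least 50%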
bGal counter: inhibits E. coli beta-galactosidase, counter-screen for EBI2 antagonists | 2,400 tested, 1% active | AID 652176 | inhibition, % at 5 µM | shares compounds with EBI2 block | purified beta-galactosidase, luminescent Galacton Star, 15 min;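 active = replicate-average signal at least 3 plate SD below neutral wells, shown as high inhibition, flagging enzyme-inhibiting false positives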;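 also: higher means stronger loss of beta-gal luminescence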
Of the large screens only hits and unclear results are named; the others gave an inactive call (follow-up assays come after a bar, where shown). Most compounds without a hit are left out; they make up all but 1.5% or so of the library.

COc1ccc(NC(=O)CN(C)C(=O)c2ccccc2Sc2ncnc3sc(C)c(C)c23)cc1	none
CC1(C(=O)Nc2ccc3c(c2)OCCO3)CCN1C(=O)C1(c2ccc(Cl)cc2)CC1 (stereo not drawn)	none (no result: APJ antagonist, APJ ag, CCR6 antagonist)
Cc1nc2c(OCc3ccc(Cl)cc3Cl)cccn2c1N(C)Cc1cccs1	EBI2 block 42 (no result: APJ antagonist, APJ ag, CCR6 antagonist) | EBI2 antag conf inactive | EBI2 agonist inactive | bGal counter inactive
COc1ccc(-c2cc3nc(-c4ccccc4)cc(N4CCCC(O)C4)n3n2)cc1 (stereo not drawn)	EBI2 block 66 | EBI2 antag conf 55 | EBI2 agonist inactive | bGal counter inactive
Cc1ccc(-c2nn(-c3ccccc3)cc2C=C2C(=O)CC(C)(C)CC2=O)cc1	EBI2 block 53 | EBI2 antag conf 52 | EBI2 agonist inactive | bGal counter inactive
CCOC(=O)C1(Cc2ccccc2)CCCCCC1=O (stereo not drawn)	none (no result: APJ antagonist, APJ ag)
O=C1CC(C(=O)N2CCN(S(=O)(=O)c3cccc(F)c3)CC2)CN1Cc1ccccc1Cl (stereo not drawn)	EBI2 block 62 | EBI2 antag conf inactive | EBI2 agonist inactive | bGal counter inactive
COc1ccc(OCCN2CCC(C(=O)NC(c3ccc(OC)cc3)c3ccccn3)CC2)cc1 (stereo not drawn)	none (no result: APJ antagonist, APJ ag, CCR6 antagonist)
CCOc1ccc(N2CC(C(=O)Nc3ccc(S(=O)(=O)NCC4CCCO4)cc3)CC2=O)cc1 (stereo not drawn)	EBI2 block 51 | EBI2 antag conf inactive | EBI2 agonist inactive | bGal counter inactive
CC1=NN(c2ccc(Cl)cc2)C(=O)C1C(c1ccccc1O)c1c(C)[nH]n(-c2ccc(Cl)cc2)c1=O (stereo not drawn)	EBI2 block 65 | EBI2 antag conf inactive | EBI2 agonist inactive | bGal counter inactive
O=C(CN1C(=O)NC(c2ccccc2)(c2ccccc2)C1=O)NCc1cccs1	none
O=C1C=C(c2ccc3cc[nH]c3c2)C[C@@H](c2ccc3c(c2)OCO3)C1	none
Cc1nc(CS(=O)(=O)c2ccccc2)cc(Sc2ccc(Cl)cc2Cl)n1	EBI2 block 74.8 | EBI2 antag conf 52.5 | EBI2 agonist inactive | bGal counter inactive
COc1ccc(N2C(=O)CC(Sc3n[nH]c(-c4cccc(C)c4)n3)C2=O)cc1 (stereo not drawn)	none
COc1ccccc1N1CCN(C(=O)c2cc(-c3ccccc3)on2)CC1	EBI2 block 63 | EBI2 antag conf 54 | EBI2 agonist inactive | bGal counter inactive
COc1ccc(OC)c(S(=O)(=O)N2CCN(CC(O)COc3ccc(C#N)cc3)CC2)c1 (stereo not drawn)	EBI2 block 45 | EBI2 antag conf inactive | EBI2 agonist inactive | bGal counter inactive
COC1C=CC(CNC(=O)c2cc3c(=O)n4cccc(C)c4nc3n2C)(OC)O1 (stereo not drawn)	EBI2 block 49 | EBI2 antag conf inactive | EBI2 agonist inactive | bGal counter inactive
Cc1nc2cc(-c3ccc(Cl)cc3)nn2c(C)c1CCC(=O)NCc1ccco1	EBI2 block 50 | EBI2 antag conf inactive | EBI2 agonist inactive | bGal counter inactive
CC(=O)N(C)c1ccc(NC(=S)Nc2ccc(C(C)C)cc2)cc1	EBI2 block 52 | EBI2 antag conf inactive | EBI2 agonist inactive | bGal counter inactive
COc1ccc(NC(=O)CNCc2ccc(Cl)cc2)cc1S(=O)(=O)N1CCOCC1	none
CCCCn1c2ccc(F)cc2c2nnc(SCCN3CCCCC3)nc21	EBI2 block 57 | EBI2 antag conf inactive | EBI2 agonist inactive | bGal counter inactive
O=C(C1=C[C@@H](c2ccc(Br)cc2)C[C@@H](OCc2ccc(CO)cc2)O1)N1CCN(Cc2ccc3c(c2)OCO3)CC1	EBI2 block 41 | EBI2 antag conf inactive | EBI2 agonist inactive | bGal counter inactive
Cc1ccccc1[C@H](NC1c2ccccc2C=Cc2ccccc21)P(=O)(c1ccccc1)c1ccccc1	none (no result: APJ antagonist, APJ ag, CCR6 antagonist)
COc1ccc2c(c1)c1nc3n(c(=O)c1n2CC(=O)Nc1cc(C)[nH]n1)CCS3	none (no result: EBI2 block, hiPSC survival, CXCR6 block, CCR6 antagonist)
COc1ccc(S(=O)(=O)N2CCN(CCOc3ccccc3Cl)CC2)cc1OC	none
O=C(Nc1ccc(O)cc1)c1ccc2c(c1)C(=O)N(Cc1ccccc1)C2=O	EBI2 block 56.8 | EBI2 antag conf inactive | EBI2 agonist inactive | bGal counter inactive
CCOC(=O)N1CCN(C(=O)c2cc(-c3ccc(F)cc3)[nH]c2C)CC1	EBI2 block 89 | EBI2 antag conf 86 | EBI2 agonist inactive | bGal counter inactive
O=C1CC(Nc2ccc3ccccc3c2)C(=O)N1Cc1ccccc1 (stereo not drawn)	EBI2 block 63.3 | EBI2 antag conf inactive | EBI2 agonist inactive | bGal counter inactive
O=C(OCc1nnc(-c2ccc([N+](=O)[O-])cc2)o1)C1CCN(C(=O)c2ccc(F)cc2)CC1	none
O=C(OCC(=O)N1CCN(c2ccccc2)CC1)c1nc(Cl)ccc1Cl	none
CCOc1ccc(NC(=S)Nc2cccc3ccccc23)cc1	EBI2 block 56 | EBI2 antag conf inactive | EBI2 agonist inactive | bGal counter inactive
COc1ccc(NC(=O)Nc2ccc3c(c2)C(=O)N([C@@H](C)CO)C[C@@H](C)[C@@H](CN(C)CC2CCCCC2)O3)cc1	none
CC(C(=O)NCCS(=O)(=O)c1ccc(Br)cc1)S(=O)(=O)c1ccc(Cl)cc1 (stereo not drawn)	none
O=C(c1ccc(-c2ccccc2)cc1)N1CCN(c2ncccn2)CC1	EBI2 block 49 | EBI2 antag conf inactive | EBI2 agonist inactive | bGal counter inactive
O=C(CNC(=O)c1ccc(S(=O)(=O)N2CCCC2)cc1)N/N=C/c1ccc(Cl)cc1Cl	EBI2 block 75 | EBI2 antag conf inactive | EBI2 agonist inactive | bGal counter inactive
CCOC(=O)c1c(NC(=O)C2C3C=CC(C3)C2C(=O)O)sc2c1CCC(C)C2 (stereo not drawn)	none
CC(C)n1nnnc1SCC(=O)Nc1ccccc1F	none
C=CCC1(CC=C)CCCN1C(=O)C1CCC(=O)N(CCc2ccc(OC)cc2)C1 (stereo not drawn)	EBI2 block 57 | EBI2 antag conf inactive | EBI2 agonist inactive | bGal counter inactive
O=C(Cn1ncc2c1-c1ccccc1OC2)N1CCN(c2ccccn2)CC1	none
COc1ccc(NC(=O)CCN2CCN(S(=O)(=O)c3cc(Cl)ccc3Cl)CC2)cc1	EBI2 block 48 | EBI2 antag conf inactive | EBI2 agonist inactive | bGal counter inactive
CCC(C)C(CO)NCCCn1cnc2c(SC)ncnc21 (stereo not drawn)	none (no result: APJ antagonist, APJ ag, CCR6 antagonist)
O=C(Nc1ccc2c(c1)OCO2)N1CCN(C/C=C/c2ccccc2)CC1	EBI2 block 45 | EBI2 antag conf inactive | EBI2 agonist inactive | bGal counter inactive
COc1ccc(S(=O)(=O)N2CCN(CC(O)COc3ccc(C#N)cc3)CC2)cc1OC (stereo not drawn)	none
